Measurements published in ChEMBL document CHEMBL2021801, “Thienopyridine ureas as dual inhibitors of the VEGF and Aurora kinase families” (Bioorg Med Chem Lett, 2012).
Calls of active or inactive are those of the source. No cut-off for these calls is given here.

Assays:
[1] = molecular target: T1, Vascular endothelial growth factor receptor 2 (Homo sapiens, UniProt P35968); test: Inhibition of KDR using 1 mM ATP by HTRF assay
[2] = system: Mus musculus; test: In vivo inhibition of KDR in po dosed mouse assessed as estradiol-induced uterine edema; assay type: functional
[3] = molecular target: T2, Aurora kinase B (Homo sapiens, UniProt Q96GD4); test: Inhibition of Aurora B using 1 mM ATP by HTRF assay
T2 sequence (Q96GD4 whole entry): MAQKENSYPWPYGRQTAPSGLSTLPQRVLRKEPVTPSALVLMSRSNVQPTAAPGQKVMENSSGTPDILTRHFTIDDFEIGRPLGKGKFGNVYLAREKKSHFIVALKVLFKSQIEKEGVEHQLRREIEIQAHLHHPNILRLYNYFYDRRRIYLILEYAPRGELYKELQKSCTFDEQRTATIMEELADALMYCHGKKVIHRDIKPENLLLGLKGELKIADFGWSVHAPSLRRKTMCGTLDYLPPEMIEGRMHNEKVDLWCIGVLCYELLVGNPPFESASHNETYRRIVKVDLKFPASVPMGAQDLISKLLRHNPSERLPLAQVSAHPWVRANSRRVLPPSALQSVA

[4] = molecular target: T2, Aurora kinase B; conditions: NCI-H1229
[5] = molecular target: T1, Vascular endothelial growth factor receptor 2; test: Inhibition of human KDR phosphorylation expressed in mouse NIH3T3 cells; assay type: cell-based
[6] = Half life in CD1 (ICR) mouse at 3 mg/kg, iv; assay type: ADME, organism-based; set-up: dose 3 mg/kg, route intravenous; conditions: in vivo
[7] = AUC in CD1 (ICR) mouse at 10 mg/kg, po; assay type: ADME, organism-based; set-up: dose 10 mg/kg, route oral; conditions: plasma
[8] = Oral bioavailability in CD1 (ICR) mouse at 10 mg/kg; assay type: ADME, organism-based; conditions: in vivo
[9] = Volume of distribution in CD1 (ICR) mouse at 3 mg/kg, iv; assay type: ADME, organism-based; set-up: dose 3 mg/kg, route intravenous; conditions: in vivo
[10] = system: Mus musculus; test: In vivo inhibition of KDR in mouse assessed as estradiol-induced uterine edema up to 30 mg/kg, po; assay type: functional, organism-based; set-up: dose 30 mg/kg
In short: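 Estradiol-induced uterine edema model in mice, a readout of acute in vivo KDR activity. Compound is given orally and ED50 is reported in mg/kg po. Procedure follows the cited reference.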

[11] = Clearance in CD1 (ICR) mouse at 3 mg/kg, iv; assay type: ADME, organism-based; set-up: dose 3 mg/kg, route intravenous; conditions: in vivo
[12] = Plasma clearance in dog; assay type: ADME, organism-based, Canis lupus familiaris
[13] = species on record: Canis familiaris; test: Cardiotoxicity in dog assessed as QT prolongation time at 117 uM plasma concentration; assay type: toxicity, organism-based, Canis lupus familiaris
[14] = Protein binding in mouse; assay type: ADME, organism-based; conditions: plasma, read-out: PB
[15] = Half life in mouse; assay type: ADME, organism-based; conditions: in vivo
[16] = molecular target: T3, Cytochrome P450 3A4 (Homo sapiens, UniProt P08684); test: Inhibition of CYP3A4 up to 10 uM; assay type: ADME
T3 sequence (P08684 whole entry): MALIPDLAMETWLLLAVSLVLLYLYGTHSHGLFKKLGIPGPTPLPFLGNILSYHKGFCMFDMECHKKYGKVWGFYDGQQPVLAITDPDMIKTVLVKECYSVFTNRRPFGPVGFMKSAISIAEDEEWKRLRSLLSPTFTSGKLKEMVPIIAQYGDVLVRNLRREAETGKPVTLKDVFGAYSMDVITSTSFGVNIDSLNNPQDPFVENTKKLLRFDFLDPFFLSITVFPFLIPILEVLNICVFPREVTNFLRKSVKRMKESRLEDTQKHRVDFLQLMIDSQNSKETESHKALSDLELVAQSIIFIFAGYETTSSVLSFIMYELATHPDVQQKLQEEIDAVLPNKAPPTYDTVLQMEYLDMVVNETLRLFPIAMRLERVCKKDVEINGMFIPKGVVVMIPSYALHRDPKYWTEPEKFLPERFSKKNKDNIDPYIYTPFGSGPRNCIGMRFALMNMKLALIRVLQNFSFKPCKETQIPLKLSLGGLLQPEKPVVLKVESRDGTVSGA

[17] = Plasma clearance in mouse; assay type: ADME, organism-based
[18] = Half life in rat; assay type: ADME, organism-based; conditions: in vivo
[19] = Half life in dog; assay type: ADME, organism-based, Canis lupus familiaris; conditions: in vivo
[20] = Volume of distribution at steady state in dog; assay type: ADME, organism-based, Canis lupus familiaris; conditions: in vivo, read-out: Vdss
[21] = Volume of distribution at steady state in mouse; assay type: ADME, organism-based; conditions: in vivo, read-out: Vdss
[22] = Lipophilicity, log D of the compound at pH 7; assay type: physicochemical; conditions: buffer
[23] = Protein binding in dog; assay type: ADME, organism-based, Canis lupus familiaris; conditions: plasma, read-out: PB
[24] = Aqueous solubility of the compound; assay type: physicochemical; conditions: buffer
In short: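 Aqueous solubility was measured across the physiological pH range.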

[25] = Plasma clearance in rat; assay type: ADME, organism-based
[26] = molecular target: T3, Cytochrome P450 3A4; test: Inhibition of CYP3A4; assay type: ADME
[27] = molecular target: Voltage-gated inwardly rectifying potassium channel KCNH2 (Homo sapiens, UniProt Q12809); test: Inhibition of human Erg by patch clamp assay in absence of plasma protein
Voltage-gated inwardly rectifying potassium channel KCNH2, sequence (Q12809 whole entry): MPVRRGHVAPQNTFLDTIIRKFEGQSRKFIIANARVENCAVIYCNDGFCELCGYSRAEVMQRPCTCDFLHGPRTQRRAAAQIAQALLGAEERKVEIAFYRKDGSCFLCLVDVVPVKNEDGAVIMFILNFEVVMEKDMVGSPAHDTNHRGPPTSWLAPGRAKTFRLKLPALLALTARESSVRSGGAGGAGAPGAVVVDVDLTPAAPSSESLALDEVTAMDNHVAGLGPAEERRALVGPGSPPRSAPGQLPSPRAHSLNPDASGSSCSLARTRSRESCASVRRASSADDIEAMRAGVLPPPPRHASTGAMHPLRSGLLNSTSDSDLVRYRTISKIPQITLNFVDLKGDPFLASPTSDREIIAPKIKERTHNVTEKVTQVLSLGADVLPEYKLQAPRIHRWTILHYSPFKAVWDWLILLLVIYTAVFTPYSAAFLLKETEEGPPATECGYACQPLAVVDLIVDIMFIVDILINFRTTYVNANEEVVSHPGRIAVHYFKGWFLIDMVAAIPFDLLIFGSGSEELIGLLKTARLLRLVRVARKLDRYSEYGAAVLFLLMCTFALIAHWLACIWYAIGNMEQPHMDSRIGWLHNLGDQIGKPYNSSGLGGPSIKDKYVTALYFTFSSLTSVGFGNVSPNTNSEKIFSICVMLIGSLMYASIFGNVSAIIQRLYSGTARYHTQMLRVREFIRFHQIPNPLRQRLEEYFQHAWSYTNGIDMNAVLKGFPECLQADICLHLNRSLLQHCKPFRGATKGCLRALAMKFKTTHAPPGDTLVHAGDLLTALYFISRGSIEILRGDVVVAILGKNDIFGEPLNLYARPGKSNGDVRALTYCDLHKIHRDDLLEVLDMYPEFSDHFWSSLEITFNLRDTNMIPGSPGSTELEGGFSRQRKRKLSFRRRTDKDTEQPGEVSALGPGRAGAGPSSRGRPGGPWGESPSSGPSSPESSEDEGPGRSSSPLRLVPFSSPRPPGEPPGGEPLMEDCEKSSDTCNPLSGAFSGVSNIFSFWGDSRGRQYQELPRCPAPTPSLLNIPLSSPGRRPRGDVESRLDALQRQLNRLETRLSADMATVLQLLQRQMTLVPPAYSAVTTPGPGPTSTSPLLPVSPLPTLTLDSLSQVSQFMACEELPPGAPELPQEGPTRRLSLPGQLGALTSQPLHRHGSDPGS

[28] = Protein binding in rat; assay type: ADME, organism-based; conditions: plasma, read-out: PB
[29] = Volume of distribution at steady state in rat; assay type: ADME, organism-based; conditions: in vivo, read-out: Vdss
[30] = species on record: Canis familiaris; test: Cardiotoxicity in dog assessed as QT prolongation time at 32.1 uM plasma concentration; assay type: toxicity, organism-based, Canis lupus familiaris
[31] = system: HT-1080; test: Antitumor activity against human HT1080 cells xenografted in mouse assessed as tumor growth inhibition at 10 mg/kg, po qd; assay type: functional; conditions: read-out: GI
[32] = molecular target: T3, Cytochrome P450 3A4; test: Inhibition of CYP3A4 preincubated for 15 mins; assay type: ADME

T1 sequence (P35968 whole entry): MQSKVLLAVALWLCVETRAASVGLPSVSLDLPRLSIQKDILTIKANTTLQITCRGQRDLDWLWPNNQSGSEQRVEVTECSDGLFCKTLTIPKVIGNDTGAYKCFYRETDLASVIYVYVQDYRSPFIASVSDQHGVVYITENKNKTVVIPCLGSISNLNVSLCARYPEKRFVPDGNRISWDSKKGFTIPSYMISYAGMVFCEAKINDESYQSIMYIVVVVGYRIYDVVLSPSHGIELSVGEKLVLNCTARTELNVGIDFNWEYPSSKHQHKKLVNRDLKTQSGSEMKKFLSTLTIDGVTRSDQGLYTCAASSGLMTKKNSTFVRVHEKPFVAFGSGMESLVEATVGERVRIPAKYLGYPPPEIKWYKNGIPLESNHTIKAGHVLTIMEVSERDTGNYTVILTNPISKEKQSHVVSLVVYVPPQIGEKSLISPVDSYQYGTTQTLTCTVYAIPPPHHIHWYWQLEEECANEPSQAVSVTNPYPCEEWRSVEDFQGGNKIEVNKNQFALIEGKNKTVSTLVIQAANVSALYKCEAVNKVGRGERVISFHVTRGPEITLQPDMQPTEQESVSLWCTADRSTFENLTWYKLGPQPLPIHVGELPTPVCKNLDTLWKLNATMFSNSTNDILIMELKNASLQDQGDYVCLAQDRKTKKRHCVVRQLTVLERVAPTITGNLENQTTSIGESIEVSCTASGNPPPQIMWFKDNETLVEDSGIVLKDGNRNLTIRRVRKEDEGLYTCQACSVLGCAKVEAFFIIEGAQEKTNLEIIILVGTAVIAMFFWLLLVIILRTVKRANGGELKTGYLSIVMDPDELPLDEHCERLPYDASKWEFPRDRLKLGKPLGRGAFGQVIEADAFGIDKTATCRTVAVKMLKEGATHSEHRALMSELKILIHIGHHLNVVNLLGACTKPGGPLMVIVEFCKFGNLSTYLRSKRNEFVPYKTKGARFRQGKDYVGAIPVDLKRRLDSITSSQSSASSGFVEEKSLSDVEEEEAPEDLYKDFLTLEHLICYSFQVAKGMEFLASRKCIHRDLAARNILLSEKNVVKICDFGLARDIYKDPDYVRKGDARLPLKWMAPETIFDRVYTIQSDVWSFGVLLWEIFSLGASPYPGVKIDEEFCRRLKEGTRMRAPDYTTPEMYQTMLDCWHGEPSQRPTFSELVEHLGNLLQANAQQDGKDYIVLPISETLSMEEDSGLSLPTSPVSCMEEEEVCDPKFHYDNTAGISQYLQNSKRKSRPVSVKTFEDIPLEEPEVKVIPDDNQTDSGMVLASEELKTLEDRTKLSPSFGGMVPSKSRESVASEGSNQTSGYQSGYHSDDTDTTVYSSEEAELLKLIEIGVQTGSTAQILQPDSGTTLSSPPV

Cn1cc(-c2cnc(N)c3c(-c4ccc(NC(=O)Nc5ccccc5F)cc4)csc23)cn1
IC50 [1]: 3 nM | ED50 [2]: 1.1 mg/kg | IC50 [3]: 18 nM | EC15 [4]: < 30 nM

Nc1ncc(-c2cnn(CCN3CCCCC3)c2)c2scc(-c3ccc(NC(=O)Nc4cccc(F)c4)cc3)c12
IC50 [1]: 4 nM | ED50 [2]: > 10 mg/kg | IC50 [3]: 8 nM | EC15 [4]: < 3 nM

Cc1cccc(NC(=O)Nc2ccc(-c3csc4c(-c5cc[nH]c5)cnc(N)c34)cc2)c1
IC50 [1]: 4 nM | IC50 [5]: 1 nM | IC50 [3]: 68 nM | EC15 [4]: 389 nM

CNC(=O)c1cnc(N)c2c(-c3ccc(NC(=O)Nc4cccc(C)c4)cc3)csc12
IC50 [5]: 1 nM | IC50 [3]: 13 nM | EC15 [4]: 46 nM

Cn1cc(-c2cnc(N)c3c(-c4ccc(NC(=O)Nc5cccc(Cl)c5)cc4)csc23)cn1
IC50 [1]: 7 nM | ED50 [2]: 2 mg/kg | IC50 [3]: 70 nM | EC15 [4]: 18 nM

Cc1cccc(NC(=O)Nc2ccc(-c3csc4ccnc(N)c34)cc2)c1
half-life [6]: 0.3 h | AUC [7]: 450 ng·h/mL | bioavailability [8]: 18% | Vd [9]: 1.7 L/kg | Activity [10]: inactive | EC15 [4]: 4140 nM | clearance [11]: 66.7 mL/min/kg

COc1ccccc1NC(=O)Nc1ccc(-c2csc3c(-c4cnn(C)c4)cnc(N)c23)cc1
IC50 [1]: 6 nM | ED50 [2]: 8 mg/kg | IC50 [3]: 52 nM | EC15 [4]: > 100 nM

Cc1cccc(NC(=O)Nc2ccc(-c3csc4c(-c5cn[nH]c5)cnc(N)c34)cc2)c1
IC50 [3]: 8 nM | EC15 [4]: 31 nM

Nc1ncc(-c2cnn(CCO)c2)c2scc(-c3ccc(NC(=O)Nc4cccc(F)c4)cc3)c12 [ILORASERTIB]
half-life [6]: 4.7 h | clearance [12]: < 5 mL/min/kg | Time [13]: 25 ms | fraction unbound [14]: < 0.01 | half-life [15]: 4 h | inhibition (INH) [16]: < 20% | ED50 [2]: 3.2 mg/kg | clearance [17]: < 5 mL/min/kg | half-life [18]: 4 h | AUC [7]: 18600 ng·h/mL | half-life [19]: 4 h | bioavailability [8]: 47% | Vd [20]: 0.4 L/kg | Vd [21]: 0.4 L/kg | Vd [9]: 1.7 L/kg | logD [22]: 4.5 | fraction unbound [23]: < 0.01 | solubility [24]: < 78 µM | clearance [25]: < 5 mL/min/kg | IC50 [26]: > 30000 nM | IC50 [27]: 1000 nM | fraction unbound [28]: < 0.01 | Vd [29]: 0.4 L/kg | Time [30]: 11 ms | EC15 [4]: 12 nM | clearance [11]: 5 mL/min/kg

Cn1cc(-c2cnc(N)c3c(-c4ccc(NC(=O)Nc5ccc(Cl)cc5)cc4)csc23)cn1
IC50 [1]: 8 nM | ED50 [2]: 0.3 mg/kg | IC50 [3]: 48 nM | EC15 [4]: 27 nM

Cc1ccc(NC(=O)Nc2ccc(-c3csc4c(-c5cnn(C)c5)cnc(N)c34)cc2)cc1
ED50 [2]: 1 mg/kg | IC50 [3]: 50 nM | EC15 [4]: 64 nM

CC(C)Cn1cc(-c2cnc(N)c3c(-c4ccc(NC(=O)Nc5cccc(F)c5)cc4)csc23)cn1
IC50 [1]: 25 nM | ED50 [2]: 1.1 mg/kg | IC50 [3]: 177 nM | EC15 [4]: 355 nM

Cn1cc(-c2cnc(N)c3c(-c4ccc(NC(=O)Nc5cccc(F)c5)cc4)csc23)cn1
inhibition in vivo at 10 mg/kg [31]: > 70% | half-life [6]: 3.6 h | ED50 [2]: 0.3 mg/kg | AUC [7]: 44000 ng·h/mL | IC50 [32]: 2700 nM | IC50 [3]: 9 nM | bioavailability [8]: 78% | Vd [9]: 0.9 L/kg | IC50 [26]: 7900 nM | EC15 [4]: 6 nM | clearance [11]: 3.33 mL/min/kg

C[C@@H](O)Cn1cc(-c2cnc(N)c3c(-c4ccc(NC(=O)Nc5cccc(F)c5)cc4)csc23)cn1
half-life [6]: 2.9 h | inhibition (INH) [16]: < 20% | ED50 [2]: 1.2 mg/kg | AUC [7]: 14600 ng·h/mL | IC50 [3]: 1 nM | bioavailability [8]: 42% | Vd [9]: 1.2 L/kg | EC15 [4]: 2 nM | clearance [11]: 5 mL/min/kg

Cc1cccc(NC(=O)Nc2ccc(-c3csc4c(-c5ccsc5)cnc(N)c34)cc2)c1
IC50 [1]: 9 nM | IC50 [5]: 31 nM | IC50 [3]: 179 nM | EC15 [4]: > 300 nM
